For series [1], the system named is Rattus norvegicus. Briefly: Toxicity in rat allografted with cytoxan-resistant rat Walker 256 cells intramuscularly assessed as change in body weight at 0.12 mg/kg, qd administered for 5 days. The series is classed as organism-based. More on the design: dose 0.12 mg/kg, route intramuscular. The settings on record: in vivo, im, 120 h. The procedure, abridged: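 Cytoxan-resistant Walker 256 solid tumour in rats, one injection daily for 5 days. Toxicity is the average net body-weight change of the treated group minus that of the untreated controls, in grams.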

A short description of series [2]: Therapeutic index, ratio of LD50 for rat allografted with cytoxan-resistant rat Walker 256 cells to ED10 for antitumor activity against rat Walker 256 cells allografted in rat. As to conditions: read-out: TI. In short, it runs like this:
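Therapeutic index is LD50/ED10 in cytoxan-resistant Walker 256 solid tumour in rats. ED10 is the dose giving a 10% reduction, extrapolated from dose-response data.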

Series [3] relates to Musca domestica. Briefly: Toxicity in male house fly assessed as lowest dose required to cause complete sterility administered in food. It is filed as organism-based. The settings on record: in vivo, po.
Series [4] deals with W256. Briefly: Antitumor activity against cytoxan-resistant rat Walker 256 cells intramuscularly allografted in rat assessed as tumor growth inhibition at 2 mg/kg, qd administered for 5 days relative to control. The series is classed as functional. As to conditions: W256, im, 120 h, route intramuscular, read-out: TGI. The procedure, abridged: (§1)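 Dosed once daily for 5 days. Response is tumor progression in treated (T) versus untreated control (C) animals, expressed as T/C percentage. Host weight change is reported as the average net weight change of the test group minus that of the controls, in grams.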

Series [5] deals with W256. Nature of the series: Antitumor activity against rat Walker 256 cells intramuscularly allografted in rat assessed as survival rate at 0.031 mg/kg, qd administered for 5 days. It is filed as functional, organism-based. Set-up: dose 0.031 mg/kg. The procedure, abridged:
(§2)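 Rats bearing Walker 256 carcinoma as a solid tumor; lines 1-8 use a cytoxan-resistant Walker 256 subline. Dosed once daily for 5 days. Treated (T) and untreated control (C) groups are compared, and the response is given as T/C percentage, reflecting increase in survival time. Host weight change is the average weight change of the test group minus that of the controls, in grams.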

For series [6], the system named is W256. Nature of the series: Antitumor activity against rat Walker 256 cells intramuscularly allografted in rat assessed as tumor growth inhibition. As to conditions: W256, im. It is filed as functional. In short, it runs like this:
as §1

The subject of series [7] is W256. Nature of the series: Antitumor activity against rat Walker 256 cells intramuscularly allografted in rat assessed as survival rate at 0.125 mg/kg, qd administered for 5 days. It is filed as functional, organism-based. Set-up: dose 0.125 mg/kg. The procedure, abridged: as §2
Series [8] concerns W256. Briefly: Antitumor activity against cytoxan-resistant rat Walker 256 cells intramuscularly allografted in rat assessed as survival rate at 1 mg/kg, qd administered for 5 days. Set-up: dose 1 mg/kg. The series is classed as functional, organism-based. In short, it runs like this:
as §2

The test system of series [9] is Rattus norvegicus. Nature of the series: Toxicity in rat allografted with cytoxan-resistant rat Walker 256 cells intramuscularly assessed as change in body weight at 0.25 mg/kg, qd administered for 5 days. The series is classed as organism-based. Set-up: dose 0.25 mg/kg, route intramuscular. As to conditions: in vivo, im, 120 h. The procedure, abridged: (§3)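 Walker 256 carcinoma solid-tumour system in rats (parent line, or the line resistant to cytoxan). Dosing was one injection per day for 5 days. Toxicity was taken as the average net body-weight change of the treated group minus the average net weight change of the untreated tumour-bearing controls, in grams.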

The subject of series [10] is Rattus norvegicus. Nature of the series: Toxicity in rat allografted with rat Walker 256 cells intramuscularly assessed as change in body weight at 1 mg/kg, qd administered for 5 days. It is filed as organism-based. As to conditions: in vivo, im, 120 h. More on the design: dose 1 mg/kg, route intramuscular. In short, it runs like this: as §3
The test system of series [11] is Rattus norvegicus. Nature of the series: Toxicity in rat allografted with rat Walker 256 cells intramuscularly assessed as change in body weight at 0.031 mg/kg, qd administered for 5 days. The series is classed as organism-based. Set-up: dose 0.031 mg/kg, route intramuscular. The settings on record: in vivo, im, 120 h. The procedure, abridged: as §3
The test system of series [12] is Rattus norvegicus. Briefly: Toxicity in rat allografted with cytoxan-resistant rat Walker 256 cells intramuscularly assessed as change in body weight at 1 mg/kg, qd administered for 5 days. More on the design: dose 1 mg/kg, route intramuscular. It is filed as organism-based. As to conditions: in vivo, im, 120 h. The procedure, abridged: as §3
The test system of series [13] is W256. Briefly: Antitumor activity against rat Walker 256 cells intramuscularly allografted in rat assessed as survival rate at 0.5 mg/kg, qd administered for 5 days. The series is classed as functional, organism-based. Set-up: dose 0.5 mg/kg. In short, it runs like this: as §2
Series [14] can be described thus: Toxicity in rat allografted with rat Walker 256 cells intramuscularly. It is filed as organism-based.
For series [15], the species on record is Rattus norvegicus. Nature of the series: Toxicity in Wistar-Furth rat assessed as decrease in secondary spermatocytes measured for 24 hrs. It is filed as organism-based. As to conditions: in vivo. In short, it runs like this: (§4)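 Wistar-Furth rats were injected daily for 5 days at the antifertility-study doses of 1 or 5 mg/kg, depending on agent. Testes or ovaries were taken at sacrifice after 1, 3 or 24 h. Cryostat frozen sections were fixed in 95% alcohol for 10 min and stained with acridine orange (DNA green, RNA red). Results were compared with untreated controls.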

The species entered for series [16] is Rattus norvegicus. Briefly: Toxicity in Wistar-Furth rat assessed as effect on ovary measured for 24 hrs. It is filed as organism-based, Female gonad. As to conditions: in vivo. The procedure, abridged: as §4
Series [17] in a line: Therapeutic index, ratio of LD50 for rat allografted with rat Walker 256 cells to ED10 for antitumor activity against rat Walker 256 cells intramuscularly allografted in rat. It is filed as cell-based. As to conditions: read-out: TI. In short, it runs like this:
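Therapeutic index is LD50/ED10 in the Walker 256 solid tumour system. ED10 is the dose giving a 10% tumour weight reduction, with values extrapolated from dose-response data.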

The test system of series [18] is W256. Nature of the series: Antitumor activity against cytoxan-resistant rat Walker 256 cells intramuscularly allografted in rat assessed as tumor growth inhibition at 0.12 mg/kg, qd administered for 5 days relative to control. The series is classed as functional. The settings on record: W256, im, 120 h, route intramuscular, read-out: TGI. The procedure, abridged: as §1

Series [19] concerns Musca domestica. Nature of the series: Toxicity in male house fly assessed as lowest dose required to cause complete sterility administered in sugar. The series is classed as organism-based. As to conditions: in vivo, po.
Series [20] relates to W256. Briefly: Antitumor activity against cytoxan-resistant rat Walker 256 cells intramuscularly allografted in rat assessed as tumor growth inhibition at 0.5 mg/kg, qd administered for 5 days relative to control. The series is classed as functional. As to conditions: W256, im, 120 h, route intramuscular, read-out: TGI. The procedure, abridged: as §1
The subject of series [21] is Rattus norvegicus. Briefly: Toxicity in rat allografted with rat Walker 256 cells intramuscularly assessed as change in body weight at 0.5 mg/kg, qd administered for 5 days. The series is classed as organism-based. More on the design: dose 0.5 mg/kg, route intramuscular. As to conditions: in vivo, im, 120 h. In short, it runs like this:
as §3

Active and inactive are the calls of the source. The rule behind the calls is not given here.

Regarding `C=CCN(CC=C)P(=O)(N1CC1)N1CC1`, the Activity with Rattus norvegicus [1] was -14 g; in the series on Musca domestica [3], 0.1%; in the series with Rattus norvegicus [9] it was 0 g; in the series on Rattus norvegicus [10] it was -26 g; with Rattus norvegicus [11] it was 0 g; in the series with Rattus norvegicus [12] it was -13 g. The Activity result in the series filed under Rattus norvegicus [15] is “Toxic”; in the series filed under Rattus norvegicus [16], “Non-toxic”; with Musca domestica [19], 0.05%; in the series with Rattus norvegicus [21], -6 g. Moreover, the selectivity ratio in [2] was found to be 2.5; in series [17] it was 10. Moreover, the inhibition in vivo at 2 mg/kg with W256 [4] stood at 9%. Besides, the outcome in the series with W256 [5], in the series on W256 [7], in the series with W256 [8] and in the series on W256 [13] was Active. The ED10 in the series on W256 [6] is 0.5 mg/kg. For the same molecule, in series [14], the 50% lethal dose (LD50) is 5 mg/kg. The inhibition in vivo at 0.12 mg/kg in the series on W256 [18] worked out at 98%. The inhibition in vivo at 0.5 mg/kg with W256 [20] is 58%.

The values above are taken from ChEMBL document CHEMBL3272018, “Synthesis of aziridinylallylaminophosphine oxides and sulfides as potential adjuvant cancer chemotherapeutic agents” (J Med Chem, 1976).
